For data set [1], the system named is Mus musculus. In words: Anticonvulsant activity in CF1 albino mouse assessed as protection against maximal electroshock-induced seizure at 30 mg/kg, ip after 0.5 hrs. The data set is classed as functional, organism-based. Summed up: (§1)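 Male CF-1 mice dosed ip as suspension in 0.5% methylcellulose. Corneal electrodes deliver 60 Hz alternating current, 50 mA for […], after a drop of 0.5% tetracaine HCl in 0.9% NaCl per eye. Protection means abolition of hindlimb tonic extension; scored as protected/tested, or ED50 with 95% confidence interval.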
(In general: In the maximal electroshock model the usual endpoint is tonic extension of the hind limbs.)

In data set [2] the test system is Mus musculus. Put plainly: Neurotoxicity in CF1 albino mouse at 60 mg/kg, ip after 1 to 4 hrs by rotarod test. Conditions: in vivo. The data set is classed as toxicity, organism-based. Summed up: (§2)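 Rotarod neurotoxicity in male albino CF-1 mice dosed ip with compound suspended in 0.5% methylcellulose. Animal placed on a 1 inch diameter knurled plastic rod rotating at 6 rpm. Neurotoxicity scored when the animal falls off three times within 1 min. Readout is number of animals toxic/number tested at the stated time after dosing. TD50 with 95% confidence interval from the quantitative study.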
In general terms: The rotarod test checks motor coordination on a turning rod.

Data set [3] concerns Mus musculus. Put plainly: Neurotoxicity in CF1 albino mouse assessed as death at 300 mg/kg, ip after 0.5 hrs by rotarod test. Type of data set: toxicity, organism-based. Conditions: in vivo. Summed up:
(§3)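 Male albino CF-1 mice dosed ip with compound suspended in 0.5% methylcellulose, then placed on a 1-inch knurled plastic rod turning at 6 rpm. A fall three times within 1 min counted as neurotoxicity. Observations were made at 0.5 h and 4 h after dosing. Result given as animals showing toxicity per animals tested, with the kind of toxicity recorded.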

Data set [4] relates to Mus musculus. In words: Anticonvulsant activity in CF1 albino mouse assessed as protection against maximal electroshock-induced seizure at 3 mg/kg, ip after 0.5 hrs. Type of data set: functional, organism-based. Summed up: as §1
Data set [5] has as its system Rattus norvegicus. Put plainly: Anticonvulsant activity in Sprague-Dawley rat assessed as protection against pilocarpine-induced convulsive status epilepticus at 65 mg/kg, ip. The data set is classed as functional, organism-based. Summed up:
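Male Sprague Dawley rats (150–180 g) dosed ip, pilocarpine 50 mg/kg ip given; compound dosed immediately at first behavioral Stage 3 seizure or 30 min later. Number protected from Racine Stage 3 or greater seizures recorded.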

For data set [6], the system named is Mus musculus. Put plainly: Anticonvulsant activity in CF1 albino mouse assessed as protection against maximal electroshock-induced seizure at 10 mg/kg, ip after 0.5 hrs. The data set is classed as functional, organism-based. Summed up: as §1
The subject of data set [7] is Mus musculus. In words: Neurotoxicity in CF1 albino mouse at 300 mg/kg, ip after 4 hrs by rotarod test. Type of data set: toxicity, organism-based. Conditions: in vivo. Summed up: as §2
Data set [8] has as its system Mus musculus. In words: Neurotoxicity in CF1 albino mouse at 30 mg/kg, ip after 4 hrs by rotarod test. Type of data set: toxicity, organism-based. Conditions: in vivo. Summed up:
as §2

The test system of data set [9] is Mus musculus. Put plainly: Neurotoxicity in CF1 albino mouse at 100 mg/kg, ip after 4 hrs by rotarod test. Type of data set: toxicity, organism-based. Conditions: in vivo. Summed up:
as §2

Data set [10] in a line: Neuroprotective activity in hippocampal slice (unknown origin) assessed as protection against kainic acid-induced cell death using propidium iodide staining. Conditions: Hippocampus. Type of data set: functional. Summed up:
(§4)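 Organotypic hippocampal slice cultures exposed to NMDA or kainic acid alone or with compound; propidium iodide in all wells; PI fluorescence intensity of slices, proportional to cell death, compared with excitotoxin-only slices; qualitative.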

The subject of data set [11] is Mus musculus. In words: Neurotoxicity in CF1 albino mouse assessed as death at 100 mg/kg, ip after 0.5 hrs by rotarod test. Type of data set: toxicity, organism-based. Conditions: in vivo. The method in brief: as §3
Data set [12] deals with Mus musculus. Put plainly: Anticonvulsant activity in CF1 albino mouse assessed as protection against maximal electroshock-induced seizure at 30 mg/kg, ip after 4 hrs. The data set is classed as functional, organism-based. Summed up:
as §1

The subject of data set [13] is Mus musculus. In words: Neurotoxicity in CF1 albino mouse at 3 mg/kg, ip after 0.5 hrs by rotarod test. Type of data set: toxicity, organism-based. Conditions: in vivo. Summed up:
as §2

In data set [14] the test system is Mus musculus. Put plainly: Anticonvulsant activity in CF1 albino mouse assessed as protection against 6 Hz-psychomotor-induced seizure at 60 mg/kg, ip after 4 hrs. Type of data set: functional, organism-based. Summed up:
(§5)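 Male CF-1 mice, ip suspension in 0.5% methylcellulose. Corneal stimulation 0.2 ms monopolar rectangular pulses at 6 Hz, 32 mA for 3 s via constant-current device; mice without minimal clonic phase seizure counted protected. Groups of four; read at 0.25, 0.5, 1, 2, 4 h; result as protected/tested.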

A short description of data set [15]: Neuroprotective activity in hippocampal slice (unknown origin) assessed as protection against NMDA-induced cell death using propidium iodide staining. Conditions: Hippocampus. Type of data set: functional. The method in brief:
as §4

The test system of data set [16] is Mus musculus. Put plainly: Anticonvulsant activity in CF1 albino mouse assessed as protection against subcutaneous pentetrazole-induced seizure at 30 mg/kg, ip after 0.5 hrs. Type of data set: functional, organism-based. Summed up: (§6)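 Male CF-1 mice, ip in 0.5% methylcellulose; pentetrazole at CD97 (85 mg/kg) injected subcutaneously in a loose fold of neck skin. Observed 30 min; absence of even a threshold seizure (single clonic spasm lasting at least 5 s) counted as protection. Scored protected/tested, or ED50.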

Data set [17] has as its system Mus musculus. Put plainly: Neurotoxicity in CF1 albino mouse at 10 mg/kg, ip after 0.5 hrs by rotarod test. The data set is classed as toxicity, organism-based. Conditions: in vivo. The method in brief:
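Rotarod neurotoxicity in male CF-1 mice dosed ip as 0.5% methylcellulose suspension: mouse placed on 1 inch knurled rod rotating at 6 rpm; toxicity when the animal falls off three times within 1 min, with other signs noted. Scored as toxic/tested at 0.5 h and 4 h.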

Data set [18] has as its system Mus musculus. Put plainly: Neurotoxicity in CF1 albino mouse at 30 mg/kg, ip after 0.25 to 4 hrs by rotarod test. The data set is classed as toxicity, organism-based. Conditions: in vivo. The method in brief: as §2
In data set [19] the target is T1, Histamine H3 receptor (Homo sapiens, UniProt Q9Y5N1). In words: Displacement of [3H]-Nalpha-methylhistamine from human recombinant histamine H3 receptor expressed in HEK293 cells after 90 mins. The data set is classed as cell-based. For orientation: Displacement assays read how much labelled ligand stays bound in the presence of the test substance.
Data set [20] concerns Mus musculus. Put plainly: Anticonvulsant activity in CF1 albino mouse assessed as protection against subcutaneous pentetrazole-induced seizure at 30 mg/kg, ip after 4 hrs. The data set is classed as functional, organism-based. Summed up:
as §6

The test system of data set [21] is Mus musculus. Put plainly: Anticonvulsant activity in CF1 albino mouse assessed as protection against 6 Hz-psychomotor-induced seizure at 30 mg/kg, ip after 0.25 to 4 hrs. Type of data set: functional, organism-based. The method in brief:
as §5

The subject of data set [22] is Mus musculus. Put plainly: Anticonvulsant activity in CF1 albino mouse assessed as protection against subcutaneous pentetrazole-induced seizure at 100 mg/kg, ip after 0.5 hrs. Type of data set: functional, organism-based. The method in brief:
as §6

In data set [23] the test system is Mus musculus. In words: Anticonvulsant activity in CF1 albino mouse assessed as protection against subcutaneous pentetrazole-induced seizure at 100 mg/kg, ip after 4 hrs. Type of data set: functional, organism-based. The method in brief:
as §6

In data set [24] the test system is Rattus norvegicus. In words: Anticonvulsant activity in Sprague-Dawley rat assessed as protection against maximal electroshock-induced seizure at 30 mg/kg, po. The data set is classed as functional.
In data set [25] the test system is Mus musculus. Put plainly: Neurotoxicity in CF1 albino mouse assessed as unable to grasp rotarod and death at 100 mg/kg, ip after 0.5 hrs by rotarod test. The data set is classed as toxicity, organism-based. Conditions: in vivo. The method in brief: as §3
The target of data set [26] is T1, Histamine H3 receptor. In words: Antagonist activity at human recombinant histamine H3 receptor expressed in HEK293 cells assessed as inhibition of forskolin/(R)(-)-alpha-methylhistamine-induced cAMP accumulation after 1 hr by TR-FRET immunoassay. The data set is classed as functional, cell-based. Summed up:
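HEK293 cells stably expressing hH3R, stimulated 30 min at room temperature with (R)(-)-α-methylhistamine (15 nM), forskolin and antagonist (0.1 nM–10 µM range) added together. cAMP read by TR-FRET (Eu-cAMP tracer, ULight anti-cAMP antibody, 1 h), converted via cAMP standard curve to % maximal response. Sigmoidal dose–response fit; mean of three experiments, each in triplicate.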

Data set [27] has as its system Liver microsome. Put plainly: Drug metabolism in human liver microsomes after 2 hrs by UPLC-MS/MS analysis. The data set is classed as ADME. Summed up:
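Pooled adult male and female human liver microsomes 1 mg/mL in 0.1 M Tris–HCl pH 7.4 with NADPH regeneration system; started after 5 min preincubation at 37 °C, incubated 2 h at 37 °C, stopped with cold methanol, centrifuged, supernatant analysed by UPLC with ESI tandem quadrupole MS.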

A short description of data set [28]: Antiproliferative activity against human IMR32 cells assessed as cell viability after 48 hrs by formazan EZ4U dye based assay. Conditions: IMR-32, 48 h. Summed up:
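HEK-293 (1.5 × 10⁴/well) or IMR-32 (2 × 10⁴/well) cells in DMEM with 10% FBS, 37 °C, 5% CO₂, grown 24 h to about 60% confluence; compounds 0.01–250 µM final, DMSO at most 1%, 48 h.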

The subject of data set [29] is Mus musculus. Put plainly: Neurotoxicity in CF1 albino mouse at 30 mg/kg, ip after 0.5 hrs by rotarod test. Type of data set: toxicity, organism-based. Conditions: in vivo. Summed up: as §2
In data set [30] the target is Cytochrome P450 3A4 (Homo sapiens, UniProt P08684). In words: Inhibition of CYP3A4 (unknown origin) up to 10 uM. Type of data set: ADME.

The structures appear in SMILES notation. Active and inactive are the calls of the source.

T1 sequence (Q9Y5N1 whole entry): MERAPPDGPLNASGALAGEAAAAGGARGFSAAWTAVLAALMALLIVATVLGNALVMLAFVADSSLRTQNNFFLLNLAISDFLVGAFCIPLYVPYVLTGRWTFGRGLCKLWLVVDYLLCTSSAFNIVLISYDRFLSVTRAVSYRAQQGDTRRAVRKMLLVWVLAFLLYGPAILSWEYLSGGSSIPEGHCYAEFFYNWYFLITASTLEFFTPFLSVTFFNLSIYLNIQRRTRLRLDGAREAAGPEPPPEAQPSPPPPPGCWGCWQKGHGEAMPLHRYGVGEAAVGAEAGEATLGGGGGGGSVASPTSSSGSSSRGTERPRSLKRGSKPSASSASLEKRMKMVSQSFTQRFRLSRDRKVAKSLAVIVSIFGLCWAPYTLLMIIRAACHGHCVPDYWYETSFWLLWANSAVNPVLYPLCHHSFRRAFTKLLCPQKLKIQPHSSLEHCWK
Cytochrome P450 3A4, sequence (P08684 whole entry): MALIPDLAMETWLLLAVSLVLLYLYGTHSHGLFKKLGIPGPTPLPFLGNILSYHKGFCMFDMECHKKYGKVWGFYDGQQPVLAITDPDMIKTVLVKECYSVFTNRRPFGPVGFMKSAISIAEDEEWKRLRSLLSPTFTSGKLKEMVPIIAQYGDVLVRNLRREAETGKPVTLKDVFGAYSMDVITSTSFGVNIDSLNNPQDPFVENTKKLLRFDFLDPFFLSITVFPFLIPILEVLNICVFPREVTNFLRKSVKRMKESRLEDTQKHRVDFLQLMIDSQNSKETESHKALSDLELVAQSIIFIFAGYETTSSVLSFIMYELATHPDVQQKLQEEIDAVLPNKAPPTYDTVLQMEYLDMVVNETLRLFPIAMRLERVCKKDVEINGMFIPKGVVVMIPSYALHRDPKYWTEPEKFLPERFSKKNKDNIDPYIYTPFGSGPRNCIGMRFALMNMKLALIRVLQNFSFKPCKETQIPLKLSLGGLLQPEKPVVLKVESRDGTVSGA

`Clc1ccc(OCCCCCCN2CCCCC2)cc1.O=C(O)C(=O)O`: the result in data set [1] and in [5] was Active. The Activity entry in data set [2] is “Non-toxic”; in [3], “Toxic”; in data set [7], “Non-toxic”; in [8] it was “Non-toxic”; in data set [9], “Non-toxic”; in data set [11] it was “Toxic”. Besides, the Activity entry in [13], in data set [17] and in data set [18] was “Non-toxic” in each case. Further, the result in data set [4], in data set [6], in data set [10], in [12], in data set [14] and in data set [15] was inactive. The result in [16], in data set [20] and in data set [21] was inactive. Also, the Ki (usually a measure of affinity in units of concentration, obtained from inhibition or displacement) in data set [19] came to 265 nM.
For `CC1CCCN(CCCCCOc2ccc(Cl)cc2)C1.O=C(O)C(=O)O` (centres undefined), the outcome in [22], in data set [23], in data set [4], in data set [6], in [12] and in data set [16] was inactive. The outcome in [20] was inactive. Besides, in [1], the outcome was Active. The Activity result in data set [3] is given as “Toxic”; in data set [24], 25%; in [25], “Toxic”; in data set [7] it was “Non-toxic”; in [8], “Non-toxic”; in data set [9], “Non-toxic”. In addition, the Activity result in [13], in data set [17] and in data set [29] was “Non-toxic” throughout. Further, the EC50 (usually the concentration needed to bring the measured effect to its halfway point) in data set [26] stood at 72 nM. Further, in [27], the Drug metabolism result is “metabolite_detected”. In addition, the IC50 – broadly, the concentration at which inhibition is half-maximal – in [28] was determined as 89000 nM. In addition, the Ki in data set [19] was 133 nM. In addition, in data set [30], the “inhibition (INH)” value is given as “Not Active”.
Consider `COc1cccc2c1C(=O)c1c(O)c3c(c(O)c1C2=O)C[C@@](O)(C(=O)CO)C[C@@H]3O[C@H]1C[C@H](N)[C@H](O)[C@H](C)O1` [DOXORUBICIN], for which, in data set [28], the IC50 turned out to be 5.1 nM.

The values above are taken from ChEMBL document CHEMBL3745596, “Chlorophenoxy aminoalkyl derivatives as histamine H(3)R ligands and antiseizure agents” (Bioorg Med Chem, 2016).
